Results: ChEMBL document CHEMBL4033630, “Discovery of novel 7-azaindole derivatives bearing dihydropyridazine moiety as c-Met kinase inhibitors” (Eur J Med Chem, 2017)

Experiments:
[1] = target: Hepatocyte growth factor receptor (Homo sapiens, UniProt P08581); assay: Inhibition of c-Met (unknown origin) using poly (Glu, Tyr) 4:1 as substrate after 30 mins by HTRF assay
U-87 MG [2] = assay: Cytotoxicity against human U87MG cells after 72 hrs by MTT assay; type: functional, cell-based, U-87MG ATCC
How it was run: (§1)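 Cells grown in MEM with 10% FBS. About 4 × 10³ cells per well, incubated 24 h at 37°C in 5% CO₂. Compound added at the indicated final concentrations, then 72 h culture. MTT at […] final for 4 h at 37°C. Three independent experiments; IC50 reported as mean.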

HT-29 [3] = assay: Cytotoxicity against human HT-29 cells after 72 hrs by MTT assay; conditions: HT-29, 72 h
A549 [4] = assay: Cytotoxicity against human A549 cells after 72 hrs by MTT assay; conditions: A549, 72 h
NCI-H460 = assay: Cytotoxicity against human H460 cells after 72 hrs by MTT assay; type: functional, cell-based; conditions: NCI-H460, 72 h; how it was run: as §1
[5] = target: T1, Receptor-type tyrosine-protein kinase FLT3 (Homo sapiens, UniProt P36888); assay: Inhibition of Flt-3 (unknown origin) using poly (Glu, Tyr) 4:1 as substrate after 30 mins by HTRF assay
T1 sequence (P36888 whole entry): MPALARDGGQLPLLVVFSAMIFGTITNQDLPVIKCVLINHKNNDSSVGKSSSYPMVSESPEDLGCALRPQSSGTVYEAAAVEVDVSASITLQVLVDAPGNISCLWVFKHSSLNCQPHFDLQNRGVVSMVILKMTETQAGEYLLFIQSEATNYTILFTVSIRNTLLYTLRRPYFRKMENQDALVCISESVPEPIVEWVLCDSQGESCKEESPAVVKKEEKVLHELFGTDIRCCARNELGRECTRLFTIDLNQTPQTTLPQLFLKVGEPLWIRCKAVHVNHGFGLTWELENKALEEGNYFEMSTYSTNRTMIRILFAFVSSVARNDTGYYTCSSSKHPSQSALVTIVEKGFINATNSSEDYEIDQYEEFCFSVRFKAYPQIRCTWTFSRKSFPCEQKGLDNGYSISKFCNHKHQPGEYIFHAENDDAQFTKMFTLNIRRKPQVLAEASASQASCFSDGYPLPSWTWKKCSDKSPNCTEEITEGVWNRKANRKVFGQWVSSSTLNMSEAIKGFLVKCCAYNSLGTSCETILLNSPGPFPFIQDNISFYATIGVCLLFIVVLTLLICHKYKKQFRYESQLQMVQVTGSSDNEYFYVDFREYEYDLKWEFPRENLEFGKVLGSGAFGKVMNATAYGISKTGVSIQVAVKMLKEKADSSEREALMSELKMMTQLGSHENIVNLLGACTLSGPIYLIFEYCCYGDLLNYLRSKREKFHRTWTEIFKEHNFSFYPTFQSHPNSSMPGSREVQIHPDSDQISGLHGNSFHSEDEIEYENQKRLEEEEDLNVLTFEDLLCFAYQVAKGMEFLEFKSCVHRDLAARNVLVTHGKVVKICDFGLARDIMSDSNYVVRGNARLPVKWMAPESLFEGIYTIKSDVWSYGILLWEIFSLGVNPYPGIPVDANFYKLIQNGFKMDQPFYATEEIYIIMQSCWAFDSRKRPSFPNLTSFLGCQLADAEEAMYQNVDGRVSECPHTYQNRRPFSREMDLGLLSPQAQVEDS
How it was run: (§2)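 Purified kinase protein added to start the reaction on preloaded poly(Glu,Tyr) 4:1 substrate at 20 µg/mL. ATP 10 mM solution in HEPES 50 mM pH 7.0 buffer with DTT, MgCl₂, MnCl₂ and 0.1% NaN₃. Compounds added in 1% DMSO. Reaction run 30 min at 25°C, stopped with Streptavidin-XL665 plus Tk antibody cryptate, read at 320/615 nm. Percent inhibition taken against enzyme-free and full-enzyme controls; IC50 from inhibition curves.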

[6] = target: Platelet-derived growth factor receptor beta (Homo sapiens, UniProt P09619); assay: Inhibition of PDGFRbeta (unknown origin) using poly (Glu, Tyr) 4:1 as substrate after 30 mins by HTRF assay; how it was run: as §2
[7] = target: Epidermal growth factor receptor (Homo sapiens, UniProt P00533); assay: Inhibition of EGFR (unknown origin) using poly (Glu, Tyr) 4:1 as substrate after 30 mins by HTRF assay; how it was run: as §2
[8] = Potency index, ratio of foretinib IC50 to compound IC50 for human H460 cells; type: functional
[9] = target: Vascular endothelial growth factor receptor 2 (Homo sapiens, UniProt P35968); assay: Inhibition of VEGFR-2 (unknown origin) using poly (Glu, Tyr) 4:1 as substrate after 30 mins by HTRF assay; how it was run: as §2
A549 [10] = assay: Potency index, ratio of foretinib IC50 to compound IC50 for human A549 cells; type: functional
[11] = target: Mast/stem cell growth factor receptor Kit (Homo sapiens, UniProt P10721); assay: Inhibition of c-Kit (unknown origin) using poly (Glu, Tyr) 4:1 as substrate after 30 mins by HTRF assay; how it was run: as §2
U-87 MG [12] = assay: Potency index, ratio of foretinib IC50 to compound IC50 for human U87MG cells; type: functional, U-87MG ATCC
HT-29 [13] = assay: Potency index, ratio of foretinib IC50 to compound IC50 for human HT-29 cells; type: functional

Chain of Hepatocyte growth factor receptor (P08581 whole entry): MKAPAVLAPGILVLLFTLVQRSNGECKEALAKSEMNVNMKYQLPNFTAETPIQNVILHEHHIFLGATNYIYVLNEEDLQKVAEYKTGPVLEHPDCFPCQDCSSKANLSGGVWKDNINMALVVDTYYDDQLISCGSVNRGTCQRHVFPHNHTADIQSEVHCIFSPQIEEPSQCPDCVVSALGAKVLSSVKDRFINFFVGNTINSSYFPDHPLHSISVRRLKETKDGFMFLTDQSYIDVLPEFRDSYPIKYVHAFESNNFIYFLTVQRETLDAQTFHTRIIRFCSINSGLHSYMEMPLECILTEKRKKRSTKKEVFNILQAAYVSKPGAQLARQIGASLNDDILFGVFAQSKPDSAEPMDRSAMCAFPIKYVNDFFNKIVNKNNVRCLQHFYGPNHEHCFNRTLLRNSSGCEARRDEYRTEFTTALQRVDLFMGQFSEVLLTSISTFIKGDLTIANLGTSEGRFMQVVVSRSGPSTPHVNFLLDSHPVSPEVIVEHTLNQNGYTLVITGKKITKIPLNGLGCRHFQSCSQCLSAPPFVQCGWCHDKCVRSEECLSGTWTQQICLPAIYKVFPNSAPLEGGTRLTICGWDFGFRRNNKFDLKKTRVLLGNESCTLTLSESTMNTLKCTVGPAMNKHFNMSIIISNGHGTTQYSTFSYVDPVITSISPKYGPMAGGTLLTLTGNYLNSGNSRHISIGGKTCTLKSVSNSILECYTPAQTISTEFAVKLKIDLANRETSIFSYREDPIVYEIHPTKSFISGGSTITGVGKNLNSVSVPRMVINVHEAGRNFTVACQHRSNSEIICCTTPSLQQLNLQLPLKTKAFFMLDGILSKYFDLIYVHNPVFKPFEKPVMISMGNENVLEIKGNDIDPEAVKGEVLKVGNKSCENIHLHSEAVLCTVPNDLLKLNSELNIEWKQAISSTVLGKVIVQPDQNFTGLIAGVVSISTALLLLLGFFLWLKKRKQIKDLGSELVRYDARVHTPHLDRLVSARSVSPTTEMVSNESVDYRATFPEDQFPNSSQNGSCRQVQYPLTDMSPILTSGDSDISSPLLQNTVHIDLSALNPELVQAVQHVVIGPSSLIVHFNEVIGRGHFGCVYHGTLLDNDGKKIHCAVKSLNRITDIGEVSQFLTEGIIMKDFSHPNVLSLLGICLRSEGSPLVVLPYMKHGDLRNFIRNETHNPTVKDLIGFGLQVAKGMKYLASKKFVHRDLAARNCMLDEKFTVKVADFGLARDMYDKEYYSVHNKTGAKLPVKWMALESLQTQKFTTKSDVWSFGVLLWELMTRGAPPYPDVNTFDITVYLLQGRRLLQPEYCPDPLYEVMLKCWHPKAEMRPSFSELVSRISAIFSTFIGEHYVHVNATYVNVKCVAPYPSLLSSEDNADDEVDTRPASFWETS
Chain of Epidermal growth factor receptor (P00533 whole entry): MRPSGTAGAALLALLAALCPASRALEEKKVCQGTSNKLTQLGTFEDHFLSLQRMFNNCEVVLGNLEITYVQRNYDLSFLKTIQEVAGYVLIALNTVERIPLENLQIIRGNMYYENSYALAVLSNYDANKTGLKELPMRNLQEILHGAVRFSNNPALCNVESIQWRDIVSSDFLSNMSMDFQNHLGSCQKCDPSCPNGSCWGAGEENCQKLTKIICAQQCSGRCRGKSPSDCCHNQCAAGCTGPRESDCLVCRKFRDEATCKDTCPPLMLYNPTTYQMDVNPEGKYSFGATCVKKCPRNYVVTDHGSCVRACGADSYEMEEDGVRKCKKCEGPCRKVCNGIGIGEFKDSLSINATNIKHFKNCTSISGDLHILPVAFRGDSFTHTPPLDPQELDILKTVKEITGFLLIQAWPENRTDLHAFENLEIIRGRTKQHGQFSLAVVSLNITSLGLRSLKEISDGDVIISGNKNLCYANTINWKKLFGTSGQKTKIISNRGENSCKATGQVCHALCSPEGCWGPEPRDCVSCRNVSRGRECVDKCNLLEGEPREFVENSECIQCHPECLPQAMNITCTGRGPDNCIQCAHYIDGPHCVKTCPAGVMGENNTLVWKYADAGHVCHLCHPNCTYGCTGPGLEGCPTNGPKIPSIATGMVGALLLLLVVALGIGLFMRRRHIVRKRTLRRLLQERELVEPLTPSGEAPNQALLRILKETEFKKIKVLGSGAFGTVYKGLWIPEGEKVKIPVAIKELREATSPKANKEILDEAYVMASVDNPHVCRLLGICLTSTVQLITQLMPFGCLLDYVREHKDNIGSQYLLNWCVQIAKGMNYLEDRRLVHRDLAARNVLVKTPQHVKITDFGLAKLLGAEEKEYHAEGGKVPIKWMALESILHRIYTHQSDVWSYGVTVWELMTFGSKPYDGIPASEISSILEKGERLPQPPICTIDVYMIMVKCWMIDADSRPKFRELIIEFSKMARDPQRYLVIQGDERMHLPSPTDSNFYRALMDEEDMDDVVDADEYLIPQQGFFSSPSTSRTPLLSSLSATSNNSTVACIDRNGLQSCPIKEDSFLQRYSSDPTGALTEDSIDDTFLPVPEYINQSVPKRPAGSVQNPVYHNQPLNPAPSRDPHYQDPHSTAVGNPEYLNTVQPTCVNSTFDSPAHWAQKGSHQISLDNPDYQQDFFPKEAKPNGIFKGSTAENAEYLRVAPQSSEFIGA
Chain of Vascular endothelial growth factor receptor 2 (P35968 whole entry): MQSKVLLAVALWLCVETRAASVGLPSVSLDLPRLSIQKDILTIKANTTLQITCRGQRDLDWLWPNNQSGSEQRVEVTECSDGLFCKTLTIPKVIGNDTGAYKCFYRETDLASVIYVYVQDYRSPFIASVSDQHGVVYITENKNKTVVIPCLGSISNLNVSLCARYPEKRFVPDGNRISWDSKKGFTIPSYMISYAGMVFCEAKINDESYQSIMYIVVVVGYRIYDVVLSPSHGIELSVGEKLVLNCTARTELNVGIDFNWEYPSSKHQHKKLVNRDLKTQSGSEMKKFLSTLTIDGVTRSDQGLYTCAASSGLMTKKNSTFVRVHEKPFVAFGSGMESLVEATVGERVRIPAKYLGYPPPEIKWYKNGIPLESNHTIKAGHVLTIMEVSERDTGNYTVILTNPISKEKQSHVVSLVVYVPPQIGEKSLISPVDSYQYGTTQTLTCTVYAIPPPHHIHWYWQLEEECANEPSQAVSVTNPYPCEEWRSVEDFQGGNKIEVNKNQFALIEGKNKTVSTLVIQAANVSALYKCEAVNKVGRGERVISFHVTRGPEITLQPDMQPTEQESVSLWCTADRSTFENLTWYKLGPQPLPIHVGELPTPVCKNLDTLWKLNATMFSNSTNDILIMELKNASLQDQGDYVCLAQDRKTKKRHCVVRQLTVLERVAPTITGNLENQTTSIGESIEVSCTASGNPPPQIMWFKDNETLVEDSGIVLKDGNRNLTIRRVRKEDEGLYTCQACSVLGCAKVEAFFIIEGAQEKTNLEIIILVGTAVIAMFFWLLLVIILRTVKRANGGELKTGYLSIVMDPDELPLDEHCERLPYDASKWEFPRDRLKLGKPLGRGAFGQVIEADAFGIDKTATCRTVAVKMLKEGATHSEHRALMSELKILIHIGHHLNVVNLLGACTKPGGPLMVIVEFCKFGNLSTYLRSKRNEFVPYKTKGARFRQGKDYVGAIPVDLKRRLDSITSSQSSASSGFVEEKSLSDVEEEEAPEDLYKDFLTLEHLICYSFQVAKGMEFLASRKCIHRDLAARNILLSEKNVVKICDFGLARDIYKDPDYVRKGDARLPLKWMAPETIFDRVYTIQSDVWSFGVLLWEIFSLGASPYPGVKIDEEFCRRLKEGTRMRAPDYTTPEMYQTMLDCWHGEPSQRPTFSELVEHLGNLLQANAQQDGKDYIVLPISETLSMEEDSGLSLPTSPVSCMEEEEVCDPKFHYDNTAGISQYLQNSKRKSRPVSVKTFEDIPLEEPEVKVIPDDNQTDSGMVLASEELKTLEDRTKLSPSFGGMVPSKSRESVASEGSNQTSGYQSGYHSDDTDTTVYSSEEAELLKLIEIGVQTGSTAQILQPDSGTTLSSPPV
Chain of Platelet-derived growth factor receptor beta (P09619 whole entry): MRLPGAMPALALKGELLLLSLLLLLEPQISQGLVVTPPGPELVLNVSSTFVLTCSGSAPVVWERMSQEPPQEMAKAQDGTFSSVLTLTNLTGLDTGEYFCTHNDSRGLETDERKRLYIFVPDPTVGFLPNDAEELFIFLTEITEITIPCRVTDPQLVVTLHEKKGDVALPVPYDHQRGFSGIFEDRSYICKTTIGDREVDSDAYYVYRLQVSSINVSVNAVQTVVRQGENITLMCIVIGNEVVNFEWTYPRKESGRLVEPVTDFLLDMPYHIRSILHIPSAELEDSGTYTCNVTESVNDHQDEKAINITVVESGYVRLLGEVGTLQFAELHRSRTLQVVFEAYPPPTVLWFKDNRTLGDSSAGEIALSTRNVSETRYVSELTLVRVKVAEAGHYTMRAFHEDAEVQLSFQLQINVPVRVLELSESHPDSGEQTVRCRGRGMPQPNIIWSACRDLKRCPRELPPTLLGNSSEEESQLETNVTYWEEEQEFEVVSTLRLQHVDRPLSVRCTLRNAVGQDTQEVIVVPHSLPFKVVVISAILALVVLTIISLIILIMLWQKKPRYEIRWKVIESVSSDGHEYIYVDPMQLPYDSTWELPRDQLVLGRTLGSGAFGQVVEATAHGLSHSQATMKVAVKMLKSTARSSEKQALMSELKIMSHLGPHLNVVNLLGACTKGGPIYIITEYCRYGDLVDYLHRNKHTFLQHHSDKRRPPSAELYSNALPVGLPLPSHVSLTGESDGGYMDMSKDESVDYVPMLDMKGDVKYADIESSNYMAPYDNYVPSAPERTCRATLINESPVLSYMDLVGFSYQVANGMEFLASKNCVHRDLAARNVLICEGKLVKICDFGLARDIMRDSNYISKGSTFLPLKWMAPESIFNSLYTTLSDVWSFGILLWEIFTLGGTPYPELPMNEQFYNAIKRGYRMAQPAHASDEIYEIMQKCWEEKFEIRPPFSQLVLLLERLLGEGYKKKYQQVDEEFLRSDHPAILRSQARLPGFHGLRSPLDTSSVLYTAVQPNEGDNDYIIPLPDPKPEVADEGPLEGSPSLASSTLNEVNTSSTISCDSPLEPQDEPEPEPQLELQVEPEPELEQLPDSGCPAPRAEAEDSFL

Cc1cc(=O)n(-c2cccc(Br)c2)nc1C(=O)Nc1ccc(Oc2ccnc3c2ccn3C)cc1
IC50 [1]: 10.5 nM

Cc1cc(=O)n(-c2cccc(F)c2)nc1C(=O)Nc1ccc(Oc2ccnc3c2ccn3C)cc1
IC50 (U-87 MG [2]): 8820 nM | IC50 (HT-29 [3]): 320 nM | IC50 (A549 [4]): 410 nM | IC50 [1]: 15.3 nM | IC50 (NCI-H460): 320 nM

Cc1cc(=O)n(-c2ccc(Br)cc2F)nc1C(=O)Nc1ccc(Oc2ccnc3c2ccn3C)cc1
IC50 [1]: 36.2 nM

Cc1cc(=O)n(-c2cccc(C(F)(F)F)c2)nc1C(=O)Nc1ccc(Oc2ccnc3c2ccn3C)c(F)c1
IC50 (U-87 MG [2]): 2310 nM | IC50 (HT-29 [3]): 360 nM | IC50 (A549 [4]): 620 nM | IC50 [1]: 29.3 nM | IC50 (NCI-H460): 520 nM

Cc1cc(=O)n(-c2ccc(F)c(Cl)c2)nc1C(=O)Nc1ccc(Oc2ccnc3[nH]ccc23)cc1
IC50 [1]: 42.2 nM

Cc1cc(=O)n(-c2ccc(Cl)cc2Cl)nc1C(=O)Nc1ccc(Oc2ccnc3c2ccn3C)cc1
IC50 [1]: 49.2 nM

Cc1ccccc1-n1nc(C(=O)Nc2ccc(Oc3ccnc4[nH]ccc34)cc2)c(C)cc1=O
IC50 [1]: 19.1 nM

Cc1cc(=O)n(-c2ccc(F)cc2)nc1C(=O)Nc1ccc(Oc2ccnc3c2ccn3C)cc1
IC50 [1]: 9.21 nM

Cc1cc(=O)n(-c2ccccc2)nc1C(=O)Nc1ccc(Oc2ccnc3[nH]ccc23)cc1
IC50 [1]: 18.3 nM

Cc1cc(=O)n(-c2ccc(Br)cc2F)nc1C(=O)Nc1ccc(Oc2ccnc3[nH]ccc23)cc1
IC50 [1]: 41.2 nM

Cc1cc(=O)n(-c2cccc(F)c2)nc1C(=O)Nc1ccc(Oc2ccnc3[nH]ccc23)cc1
IC50 (U-87 MG [2]): 3420 nM | IC50 (HT-29 [3]): 210 nM | IC50 (A549 [4]): 420 nM | IC50 [1]: 11.6 nM | IC50 (NCI-H460): 190 nM

Cc1cc(=O)n(-c2ccccc2F)nc1C(=O)Nc1ccc(Oc2ccnc3[nH]ccc23)cc1
IC50 [1]: 12.6 nM

Cc1cc(=O)n(-c2ccc(F)c(Cl)c2)nc1C(=O)Nc1ccc(Oc2ccnc3c2ccn3C)cc1
IC50 [1]: 45.3 nM

Cc1cc(=O)n(-c2ccc(Cl)cc2Cl)nc1C(=O)Nc1ccc(Oc2ccnc3[nH]ccc23)c(F)c1
IC50 [1]: 22.4 nM

Cc1ccccc1-n1nc(C(=O)Nc2ccc(Oc3ccnc4[nH]ccc34)c(F)c2)c(C)cc1=O
IC50 [1]: 10.3 nM

Cc1cc(=O)n(-c2ccc(Cl)cc2Cl)nc1C(=O)Nc1ccc(Oc2ccnc3[nH]ccc23)cc1
IC50 [1]: 56.3 nM

Cc1ccc(C)c(-n2nc(C(=O)Nc3ccc(Oc4ccnc5c4ccn5C)cc3)c(C)cc2=O)c1
IC50 [1]: 41.3 nM

Cc1cc(=O)n(-c2ccccc2C(F)(F)F)nc1C(=O)Nc1ccc(Oc2ccnc3[nH]ccc23)cc1
IC50 [1]: 39.5 nM

Cc1cc(=O)n(-c2cccc(C(F)(F)F)c2)nc1C(=O)Nc1ccc(Oc2ccnc3c2ccn3C)cc1
IC50 [1]: 32.2 nM

Cc1cc(=O)n(-c2ccccc2C(F)(F)F)nc1C(=O)Nc1ccc(Oc2ccnc3c2ccn3C)cc1
IC50 [1]: 46.3 nM

COc1ccc(-n2nc(C(=O)Nc3ccc(Oc4ccnc5[nH]ccc45)cc3)c(C)cc2=O)cc1
IC50 [1]: 46.9 nM

COc1ccc(-n2nc(C(=O)Nc3ccc(Oc4ccnc5[nH]ccc45)c(F)c3)c(C)cc2=O)cc1
IC50 [1]: 18.3 nM

Cc1cc(=O)n(-c2ccccc2F)nc1C(=O)Nc1ccc(Oc2ccnc3[nH]ccc23)c(F)c1
IC50 [1]: 5.02 nM

Cc1cc(=O)n(-c2ccccc2F)nc1C(=O)Nc1ccc(Oc2ccnc3c2ccn3C)cc1
IC50 [1]: 14.4 nM

Cc1ccc(C)c(-n2nc(C(=O)Nc3ccc(Oc4ccnc5[nH]ccc45)cc3)c(C)cc2=O)c1
IC50 [1]: 33.5 nM

Cc1cc(=O)n(-c2ccccc2C(F)(F)F)nc1C(=O)Nc1ccc(Oc2ccnc3[nH]ccc23)c(F)c1
IC50 [1]: 11.2 nM

Cc1cc(=O)n(-c2ccc(F)cc2)nc1C(=O)Nc1ccc(Oc2ccnc3[nH]ccc23)c(F)c1
IC50 (U-87 MG [2]): 760 nM | IC50 (HT-29 [3]): 39 nM | IC50 [5]: 1.32 nM | IC50 [6]: 3.26 nM | IC50 (A549 [4]): 46 nM | IC50 [1]: 1.06 nM | IC50 [7]: 725 nM | Ratio IC50 [8]: 3.2 | IC50 [9]: 672 nM | Ratio IC50 (A549 [10]): 7.8 | IC50 [11]: 318 nM | Ratio IC50 (U-87 MG [12]): 1.3 | IC50 (NCI-H460): 91 nM | Ratio IC50 (HT-29 [13]): 6.4

Cc1cc(=O)n(-c2cccc(C(F)(F)F)c2)nc1C(=O)Nc1ccc(Oc2ccnc3[nH]ccc23)cc1
IC50 [1]: 35.3 nM

Cc1cc(=O)n(-c2ccccc2)nc1C(=O)Nc1ccc(Oc2ccnc3c2ccn3C)cc1
IC50 [1]: 19.5 nM

Cc1cc(=O)n(-c2ccc(F)cc2)nc1C(=O)Nc1ccc(Oc2ccnc3[nH]ccc23)cc1
IC50 (U-87 MG [2]): 5460 nM | IC50 (HT-29 [3]): 140 nM | IC50 (A549 [4]): 230 nM | IC50 [1]: 8.42 nM | IC50 (NCI-H460): 160 nM

Cc1cc(=O)n(-c2cccc(F)c2)nc1C(=O)Nc1ccc(Oc2ccnc3[nH]ccc23)c(F)c1
IC50 [1]: 5.61 nM

Cc1cc(=O)n(-c2ccc(Br)cc2F)nc1C(=O)Nc1ccc(Oc2ccnc3[nH]ccc23)c(F)c1
IC50 [1]: 18.2 nM
